Most compounds without a hit are left out; they make up all but 6.4% or so of the library.
Jurkat tox 60K: cytotoxicity toward Jurkat cells | AID 463 | 56,000 compounds, 1.2% hits | Jurkat E6.1 viability, ATP luminescence, 48 h | inhibition, % at 4 µM;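 active = inhibition above the mean inhibition of all tested compounds plus 3 SD, cut at about 28% in these data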
Lung fibro prol: blocks proliferation of human lung fibroblasts; viability, % at 10 µM; LL 47 human lung fibroblast viability, ATP luminescence; active compounds read low; 85,000 compounds, 1.1% hits;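 active = viability at or below 50% in the single dose screen; inactive = viability above 50%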;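 also: compound exposure lasted 72 h before the ATP readout; 100% = median luminescence of untreated cell-only wells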
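material = human LL 47 lung fibroblast cells | dosing = compounds added from tenfold dosing solution, 0.1% DMSO final | timing = overnight cell rest, 72 h compound treatment at 37 °C | measured by = CellTiter-Glo luminescence measuring cellular ATP | evaluation = % viability versus median cells-only luminescence | control set = cell-only wells, no compound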
Ecoli WT expand: blocks growth of wild type E. coli BW25113; OD600 absorbance; growth inhibition, % at 100 µM; 98,000 compounds, 0.15% hits;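 active = growth inhibition above about 50% at one test dose, limit read from the data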;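 also: growth measured after 20 h incubation at 37 °C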
H69AR growth 86K: growth inhibitors of human H69AR lung tumor cells; H69AR lung tumor viability, ATP luminescence, 72 h; active compounds read low; viability, % at 10 µM; 85,000 compounds, 6% hits;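 active = viability at or below 40%; inactive = viability above 40%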;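 also: multidrug resistant small cell line overexpressing MRP-1 efflux transporter; 100% = mean luminescence of untreated control wells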
HUVEC inhibit: blocks proliferation of human endothelial cells. 86,000 compounds, 1.1% hits. HUVEC proliferation, CellTiter-Glo luminescence, 72 h; active compounds read low. viability, % at 10 µM (by protocol);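 active = viability at or below 30%; inactive = viability above 30%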;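 also: 100% = median luminescence of DMSO-only cell control wells on each plate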
Ecoli tolC: growth inhibitors of E. coli BW25113 tolC mutant; OD615; growth inhibition, % at 10 µM (by protocol); 65,000 compounds, 2.2% hits;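 active = growth inhibition at or above a cutoff equal to the mean over every tested compound plus 3 SD, cut at about 60% in these data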;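 also: growth measured after 20 h incubation at 37 °C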
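Test system: tolC-deleted E. coli BW25113 | Medium: LB with kanamycin 50 µg/mL | Compound dosing: Single concentration, 10 µM final per compound | Schedule: 37 °C, 20 h exposure | Measured by: OD at 615 nm | Evaluation: Percent growth inhibition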
Numbers without * were called inactive; nt = no result shown; ! = not confirmed by another sample.

SMILES | Jurkat tox 60K | Lung fibro prol | Ecoli WT expand | H69AR growth 86K | HUVEC inhibit | Ecoli tolC
CCOC(=O)c1nnc(-c2cccs2)nc1Oc1ccccc1C(=O)OC | nt | 97 | -10 | 31* | 74 | nt
Cn1c(=O)oc2cc(S(=O)(=O)N3CCN(c4cccc(Cl)c4)CC3)ccc21 | 1 | 82 | -2 | 24* | 63 | -20
CCOC(=O)c1c(NC(=O)c2noc3c2CCCC3)sc2c1CCCC2 | -1 | 95 | nt | 95 | 91 | -19
CCc1cc2c(=O)c(-c3nc4ccccc4[nH]3)coc2c(CN2CCCC(C)C2)c1O (centres undefined) | -2 | 99 | nt | 81 | 108 | 9
Cc1cc2ncn(S(=O)(=O)c3ccc(S(=O)(=O)N4CCCCCC4)cc3)c2cc1C | nt | 98 | nt | 35* | 89 | nt
OCCN1CCN(Cc2cccc(Oc3ccc(Cl)cc3)c2)CC1 | 0 | 92 | 14 | 82 | 83 | 12
COc1ccc(N2CCN(CC(=O)Nc3cc4c(cc3C(C)=O)OCO4)CC2)cc1 | 7 | 100 | nt | 87 | 89 | -8
O=C(Oc1c(CN2CCOCC2)cc(Cl)c2cccnc12)c1ccc(F)cc1 | 23 | 4.5* | 18 | 88 | 77 | 26
N#Cc1c(N)nc(SCC(=O)NC2CCCCC2)c(C#N)c1-c1ccc(Cl)cc1 | -1 | 66 | 4 | 36* | 66 | 5
CNCCCC12CCC(c3ccccc31)c1ccccc12 | nt | 74 | 19 | 8.6*! | 67 | 10
CCN(c1cccc(C)c1)S(=O)(=O)c1cccc2nsnc12 | nt | 92 | 9 | 93 | 107 | 32
C=CCOc1ccccc1/C=c1\sc2nc(=O)c(C)nn2c1=O | -6 | 98 | nt | 33* | 90 | -2
COc1cc(NCCCCCCCN)c2ncccc2c1 | nt | 23* | nt | 102 | 3.1* | nt
COC(=O)c1cc(=O)n(Cc2ccc3c(c2)OCO3)c(=Nc2ccc(F)c(Cl)c2)s1 | nt | 69 | -15 | 33* | 63 | nt
Cc1nc2cc(NS(=O)(=O)c3c(C)c(C)cc(C)c3C)ccc2s1 | nt | 88 | nt | 51 | 98 | nt
O=C(NCc1ccccc1)c1ccc(S(=O)(=O)N2CCCc3ccccc32)cc1 | nt | 93 | -17 | 61 | 91 | nt
Cc1c(C(=O)N(C)Cc2ccccc2)oc2ccc(S(=O)(=O)N3CCCC3)cc12 | nt | 88 | -37 | 39* | 95 | 35
O=C(COC(=O)C1CCCCC1)Nc1ccc(N2CCCCC2)cc1 | nt | 95 | 2 | 38* | 98 | 9
COc1cc2c3c(c1)C1(C(=O)N3C(C)(C)C=C2C)C(C#N)=C(N)Oc2cc(O)ccc21 (centres undefined) | 1 | 93 | 7 | 65 | 68 | 65*
Cc1ccc2cc(CN(CC3CCCO3)S(=O)(=O)c3ccccc3)c3nnnn3c2c1 (centres undefined) | nt | 94 | nt | 12* | 96 | nt
CN(C)CCCNS(=O)(=O)c1ccc(N2CCC(c3ccc(Cl)cc3)=N2)cc1 | nt | 1.6* | 41 | 0.5* | 3.2* | nt
CCOC(=O)c1c(-c2ccccc2)oc2ccc(O)c(CN3CCCC3)c12 | nt | 59 | 8 | 5.3* | 3.5* | nt
Cc1cccc(N2CCN(C(=O)c3ccncc3)CC2)c1C | 60* | 81 | -6 | 21* | 66 | 10
CC(C)c1ccc(C(=O)CSc2n[nH]c(-c3ccncc3)n2)cc1 | nt | 101 | -2 | 31* | 98 | nt
O=c1c2ccccc2n(Cc2cccc(F)c2)c(=O)n1C1CCCC1 | -3 | 100 | -13 | 86 | 104 | 77*
SMILES | Jurkat tox 60K | Lung fibro prol | Ecoli WT expand | H69AR growth 86K | HUVEC inhibit | Ecoli tolC
Cc1sc2nc(SCC(=O)OC(C)C)n(C)c(=O)c2c1C | nt | 93 | -13 | 92 | 81 | 0
CCOC(=O)c1nnn(-c2nonc2N)c1CS(=O)(=O)c1ccccc1 | nt | 101 | 3 | 89 | 101 | nt
COc1cc(-c2nc(Cc3ccccc3Cl)no2)cc(OC)c1OC | nt | 97 | -1 | nt | 63 | 67*
Cn1c(CSc2ncccn2)nnc1SCC(=O)N1CCCc2ccccc21 | 3 | 99 | -1 | 82 | 84 | -4
CCC(=O)Nc1nnc(CCc2ccccc2)s1 | nt | 67 | nt | 83 | 108 | nt
O=C(CN1CCN(Cc2ccccc2)CC1)N1CCCc2c1c(=O)oc1ccc(O)cc21 | 3 | 82 | -15 | 7.6* | 31 | 24
FC(F)(F)COc1nc(N2CCOCC2)nc(N(c2ccccc2)c2ccccc2)n1 | nt | 94 | nt | 40* | 92 | nt
CC12CCC(C(=O)Nc3nccs3)(OC1=O)C2(C)C (centres undefined) | nt | 100 | 4 | 101 | 93 | nt
C(=C\c1ccccc1)/CSc1nnc(-c2ccccn2)n1Cc1ccco1 | 86* | 43* | -12 | 19* | 41 | 93*
N=c1c2c(-c3ccccc3)c(-c3ccccc3)n(Cc3ccco3)c2ncn1CCN1CCOCC1 | 16 | 47* | 6 | 36* | 18* | 58
COc1ccc(/C=C/C(=O)NC(=S)NNC(=O)c2ccco2)cc1 | nt | 63 | nt | 31* | 43 | nt
Cc1cc(C)c(C)c(S(=O)(=O)NCC(=O)N2CCCC2)c1C | -7 | 100 | 5 | 101 | 101 | 4
C=CCOC(=O)C(C#N)c1nc2ccccc2nc1N1CCN(Cc2ccccc2)CC1 (centres undefined) | 3 | 103 | -8 | 85 | 113 | 100*
CCC(C)N1CC(O)=C(c2nc3ccccc3[nH]2)C1=N (centres undefined) | -4 | 106 | 7 | 91 | 93 | -2
N#Cc1nc(Cc2cccc3ccccc23)oc1NCc1ccc(F)cc1 | 0 | 80 | 4 | 75 | 84 | 71*
C[C@H](Nc1ncnc2sc3c(c12)CCC3)C(=O)O | nt | 100 | -3 | 99 | 96 | nt
O=C(Oc1cncc(Cl)c1)c1ccco1 | nt | 112 | nt | 87 | 94 | nt
Cc1cccc(N2CCN(C(=O)c3ccc(NS(=O)(=O)c4c(C)noc4C)cc3)CC2)c1C | 4 | 90 | -12 | 78 | 84 | 84*
Cc1nc(/N=C\N(C)C)sc1C(=O)Nc1ccccc1 | -5 | 95 | 0 | 88 | 95 | -3
N#CC1=C(SCC(=O)Nc2nccs2)NC(=O)CC1c1ccccc1 (centres undefined) | nt | nt | -1 | nt | nt | nt
COc1ccc(/C=C2\CCc3ccccc3C2=O)cc1Cn1nc(C)cc1C | nt | 80 | -12 | 15* | 87 | nt
CCc1ccc(-c2nc(CSCC(=O)N3CCN(c4ncccn4)CC3)c(C)o2)cc1 | 10 | nt | -4 | nt | nt | 16
Nc1ccc(C(=O)c2ccccc2C(=O)O)cc1Cl | -6 | 100 | 1 | 91 | 48 | -5
O=C(CSc1nnc(-c2ccncc2)n1CC1CCCO1)NCc1ccccc1 (centres undefined) | 4 | 99 | 3 | 96 | 96 | -7
Cc1nnc(Sc2nc(Sc3nnc(C)s3)nc(N3CCN(C)CC3)n2)s1 | 101* | 6.1* | nt | 0.6* | 69 | -11
Cc1cc(=O)oc(C)c1C(=O)N1CCCc2ccccc21 | nt | 95 | 12 | 99 | 95 | nt
O=c1oc2ccccc2cc1-c1nnc(-c2cccc(Br)c2)o1 | 0 | 107 | nt | 38* | 99 | -10

High-throughput results (PubChem BioAssay)
